Experimental data as given in ChEMBL document CHEMBL5352427, “Isoquinolone derivatives as lysophosphatidic acid receptor 5 (LPA5) antagonists: Investigation of structure-activity relationships, ADME properties and analgesic effects” (Eur J Med Chem, 2022).
Active and inactive are the calls of the source. No rule for the calls is given here.

How the values were obtained:
Format in all cases: functional, cell-based
[1] = target: T1, Lysophosphatidic acid receptor 5 (Homo sapiens, UniProt Q9H1C0); test: Agonist activity at human LPA5 receptor expressed in RH7777 cells assessed as calcium mobilization incubated for 15 mins by FLIPR method
T1 sequence (Q9H1C0 whole entry): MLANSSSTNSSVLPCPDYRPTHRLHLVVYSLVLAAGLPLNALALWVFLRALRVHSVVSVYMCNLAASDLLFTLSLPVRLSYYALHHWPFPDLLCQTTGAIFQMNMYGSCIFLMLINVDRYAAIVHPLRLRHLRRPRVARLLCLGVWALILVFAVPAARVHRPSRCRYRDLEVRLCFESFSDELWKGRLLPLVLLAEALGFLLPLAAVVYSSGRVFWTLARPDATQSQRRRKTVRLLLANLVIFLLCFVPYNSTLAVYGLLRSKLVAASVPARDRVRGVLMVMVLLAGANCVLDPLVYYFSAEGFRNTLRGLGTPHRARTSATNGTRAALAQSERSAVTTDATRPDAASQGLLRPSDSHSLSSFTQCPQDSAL
Method in brief: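 RH7777 cells stably expressing hLPA5, plated 20,000/well in 0.2% FBS medium 18–20 h, loaded 45 min at 37 °C with Calcium 5 dye in HBSS/20 mM HEPES/2.5 mM probenecid pH 7.4. […] Duplicates.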

[2] = target: T1, Lysophosphatidic acid receptor 5; test: Antagonist activity at human LPA5 receptor expressed in RH7777 cells assessed as inhibition of EC80 concentration of hexadecyl LPA-induced calcium mobilization incubated for 15 mins by FLIPR method
[3] = target: T1, Lysophosphatidic acid receptor 5; test: Antagonist activity at human LPA5 receptor expressed in RH7777 cells assessed as inhibition of EC80 concentration of hexadecyl LPA-induced calcium mobilization incubated for 15 mins by FLIPR method relative to hexadecyl LPA
[4] = target: T1, Lysophosphatidic acid receptor 5; test: Antagonist activity at human LPA5 receptor expressed in RH7777 cells assessed as inhibition of EC80 concentration of LPA-induced cAMP accumulation preincubated for 30 mins followed by Eu-cAMP tracer addition and measured after 1 hr by TR-FRET assay relative to hexadecyl LPA; conditions: filed as antagonist
Method in brief: (§1)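 hLPA5-RH7777 cells, switched to 0.2% FBS medium 20 h prior, lifted with versene, 2,000 cells/well in HBSS/5 mM HEPES/0.1% BSA/0.5 mM IBMX pH 7.4. Compound dilutions with hexadecyl LPA 16:0 EC80 (300 nM) plus forskolin, 30 min room temperature; LANCE Ultra Eu-cAMP tracer/ULight-anti-cAMP 1 h; TR-FRET 665 nm converted to cAMP via standard curve. Three-parameter logistic IC50; ≥3 experiments in duplicate.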

[5] = target: T1, Lysophosphatidic acid receptor 5; test: Antagonist activity at human LPA5 receptor expressed in RH7777 cells assessed as inhibition of EC80 concentration of LPA-induced cAMP accumulation preincubated for 30 mins followed by Eu-cAMP tracer addition and measured after 1 hr by TR-FRET assay; method in brief: as §1

COc1cc2c(C(=O)N3CCCCC3)cn(-c3cccc(C(N)=O)c3)c(=O)c2cc1OC
Activity [1]: inactive
IC50 [2]: > 10 µM

COc1cc2c(C(=O)N3CCC3)cn(-c3cccc(N(C)C)c3)c(=O)c2cc1OC
Activity [1]: inactive
IC50 [2]: > 10 µM

COc1cc2c(C(=O)N3CCCCC3)cn(-c3ccc4onc(C)c4c3)c(=O)c2cc1OC
Activity [1]: inactive
IC50 [2]: 3.9 µM
inhibition ([3]; filed as antagonist): 56%

COc1cc2c(C(=O)N3CCC(c4ccccc4)CC3)cn(-c3cccc(N(C)C)c3)c(=O)c2cc1OC
Activity [1]: inactive
IC50 [2]: 1.19 µM
inhibition ([3]; filed as antagonist): 108%

COc1cc2c(C(=O)N3CCC(C(N)=O)CC3)cn(-c3cccc(N(C)C)c3)c(=O)c2cc1OC
Activity [1]: inactive
IC50 [2]: > 10 µM

COc1cc2c(C(=O)N(C)C)cn(-c3cccc(N(C)C)c3)c(=O)c2cc1OC
Activity [1]: inactive
IC50 [2]: > 10 µM

COc1cc2c(=O)n(-c3cccc(N(C)C)c3)cc(C(=O)N3CCC(F)CC3)c2cc1OC(C)C
Activity [1]: inactive
IC50 [2]: 0.369 µM
inhibition ([3]; filed as antagonist): 96%

COc1cc2c(C(=O)N3CCCCC3)cn(-c3ccc4sccc4c3)c(=O)c2cc1OC
Activity [1]: inactive
IC50 [2]: 0.64 µM
inhibition ([3]; filed as antagonist): 101%

COc1cc2c(C(=O)N3CCCC(C)C3)cn(-c3cccc(N(C)C)c3)c(=O)c2cc1OC (racemic)
Activity [1]: inactive
IC50 [2]: 0.26 µM
inhibition ([3]; filed as antagonist): 104%

COc1cc2c(C(=O)N3CCCCC3)cn(-c3ccc4cccc(C)c4c3)c(=O)c2cc1OC
Activity [1]: inactive
IC50 [2]: 0.21 µM
inhibition ([3]; filed as antagonist): 108%

COc1ccc2c(C(=O)N3CCC(F)CC3)cn(-c3cccc(N(C)C)c3)c(=O)c2c1
Activity [1]: inactive
IC50 [2]: 1.06 µM
inhibition ([3]; filed as antagonist): 96%

COc1cc2c(C(=O)N3CCCCC3)cn(-c3cccc(C(C)=O)c3)c(=O)c2cc1OC
Activity [1]: inactive
IC50 [2]: 1.76 µM
inhibition ([3]; filed as antagonist): 74%

COc1cc2c(C(=O)N3CCC(c4ccc(F)cc4F)CC3)cn(-c3cccc(N(C)C)c3)c(=O)c2cc1OC
Activity [1]: inactive
IC50 [2]: > 10 µM

COc1cc2c(C(=O)N3CCCCC3)cn(-c3ccncc3)c(=O)c2cc1OC
Activity [1]: inactive
IC50 [2]: > 10 µM

COc1cc2c(C(=O)N(C)Cc3ccncc3)cn(-c3cccc(N(C)C)c3)c(=O)c2cc1OC
Activity [1]: inactive
IC50 [2]: > 10 µM

COc1cc2c(C(=O)C3CCCCC3)cn(-c3cccc(N(C)C)c3)c(=O)c2cc1OC
Activity [1]: inactive
IC50 [2]: > 10 µM

COc1cc2c(C(=O)N3CCCCC3)cn(-c3cccc(C(C)(C)C)c3)c(=O)c2cc1OC
Activity [1]: inactive
IC50 [2]: 0.173 µM
inhibition ([3]; filed as antagonist): 107%

COc1cc2c(C(=O)N3CCCCC3)cn(-c3ccc4occc4c3)c(=O)c2cc1OC
Activity [1]: inactive
IC50 [2]: 1.1 µM
inhibition ([3]; filed as antagonist): 93%

CC#CC1CCN(C(=O)c2cn(-c3cccc(N(C)C)c3)c(=O)c3cc(OC)c(OC)cc23)CC1
Activity [1]: inactive
IC50 [2]: 0.091 µM
inhibition ([3]; filed as antagonist): 91%

COc1cc2c(C(=O)N3C4CCCC3CC4)cn(-c3cccc(N(C)C)c3)c(=O)c2cc1OC
Activity [1]: inactive
IC50 [2]: 0.23 µM
inhibition ([3]; filed as antagonist): 103%

CCCCCNC(=O)c1cn(-c2cccc(N(C)C)c2)c(=O)c2cc(OC)c(OC)cc12
Activity [1]: inactive
IC50 [2]: > 10 µM

CCCOc1cc2c(C(=O)N3CCC(F)CC3)cn(-c3cccc(N(C)C)c3)c(=O)c2cc1OC
Activity [1]: inactive
IC50 [2]: 0.48 µM
inhibition ([3]; filed as antagonist): 109%

COc1cc2c(C(=O)N3CCOCC3)cn(-c3cccc(N(C)C)c3)c(=O)c2cc1OC
Activity [1]: inactive
IC50 [2]: 2.2 µM
inhibition ([3]; filed as antagonist): 71%

CCNC(=O)c1cn(-c2cccc(N(C)C)c2)c(=O)c2cc(OC)c(OC)cc12
Activity [1]: inactive
IC50 [2]: > 10 µM

COc1cc2c(C(=O)N3CCCCC3C)cn(-c3cccc(N(C)C)c3)c(=O)c2cc1OC (racemic)
Activity [1]: inactive
IC50 [2]: 0.99 µM
inhibition ([3]; filed as antagonist): 98%

COc1cc2c(C(=O)N(C)OC)cn(-c3cccc(N(C)C)c3)c(=O)c2cc1OC
Activity [1]: inactive
IC50 [2]: 0.32 µM
inhibition [3]: 33%

COc1cc2c(C(=O)N3CCCCC3)cn(-c3cccc(C(C)C)c3)c(=O)c2cc1OC
Activity [1]: inactive
IC50 [2]: 0.063 µM
inhibition ([3]; filed as antagonist): 105%

COc1cc2c(C(=O)N3CCC(OC)CC3)cn(-c3cccc(N(C)C)c3)c(=O)c2cc1OC
Activity [1]: inactive
IC50 [2]: 0.64 µM
inhibition ([3]; filed as antagonist): 89%

COc1cc2c(=O)n(-c3cccc(N(C)C)c3)cc(C(=O)N3CCC(F)CC3)c2cc1OC1CCCC1
Activity [1]: inactive
IC50 [2]: 0.89 µM
inhibition ([3]; filed as antagonist): 103%

COc1cc2c(C(=O)N3C4CCC3CC4)cn(-c3cccc(N(C)C)c3)c(=O)c2cc1OC
Activity [1]: inactive
IC50 [2]: > 10 µM

COc1cc2c(C(=O)N3CCCCC3)cn(-c3cccc(C(=O)N(C)C)c3)c(=O)c2cc1OC
Activity [1]: inactive
IC50 [2]: > 10 µM

COc1cc2c(C(=O)N3CCC(F)CC3)cn(-c3ccc4occc4c3)c(=O)c2cc1OC
Activity [1]: inactive
IC50 [2]: 1.49 µM
inhibition ([3]; filed as antagonist): 88%

COc1cc2c(C(=O)Nc3ccccc3)cn(-c3cccc(N(C)C)c3)c(=O)c2cc1OC
Activity [1]: inactive
IC50 [2]: > 10 µM

COc1cc2c(C(=O)N3CCCCC3)cn(-c3ccccn3)c(=O)c2cc1OC
Activity [1]: inactive
IC50 [2]: > 10 µM

COc1cc2c(C(=O)N3CCCCCCC3)cn(-c3cccc(N(C)C)c3)c(=O)c2cc1OC
Activity [1]: inactive
IC50 [2]: 0.301 µM
inhibition ([3]; filed as antagonist): 109%

CN(C)c1cccc(-n2cc(C(=O)N3CCC(F)CC3)c3ccccc3c2=O)c1
Activity [1]: inactive
IC50 [2]: > 10 µM

CCCCCOc1cc2c(C(=O)N3CCC(F)CC3)cn(-c3cccc(N(C)C)c3)c(=O)c2cc1OC
Activity [1]: inactive
IC50 [2]: 0.23 µM
inhibition ([3]; filed as antagonist): 111%

COc1ccc2c(=O)n(-c3cccc(N(C)C)c3)cc(C(=O)N3CCC(F)CC3)c2c1
Activity [1]: inactive
IC50 [2]: > 10 µM

COc1cc2c(C(=O)N3CCCCC3)cn(-c3ccc4scc(C)c4c3)c(=O)c2cc1OC
Activity [1]: inactive
IC50 [2]: 0.032 µM
inhibition ([3]; filed as antagonist): 105%

COc1cc2c(=O)n(-c3cccc(N(C)C)c3)cc(C(=O)N3CCC(F)CC3)c2cc1OCC(F)(F)F
Activity [1]: inactive
IC50 [2]: 2.5 µM
inhibition ([3]; filed as antagonist): 74%

COc1cc2c(C(=O)N3CCC(C#N)CC3)cn(-c3cccc(N(C)C)c3)c(=O)c2cc1OC
inhibition [4]: 92%
Activity [1]: inactive
IC50 [2]: 0.102 µM
inhibition ([3]; filed as antagonist): 89%

COc1cc2c(C(=O)N3CCC(C)(C)CC3)cn(-c3cccc(N(C)C)c3)c(=O)c2cc1OC
Activity [1]: inactive
IC50 [2]: 1.1 µM
inhibition ([3]; filed as antagonist): 90%

COc1cc2c(C(=O)N3CCC(C)CC3)cn(-c3cccc(N(C)C)c3)c(=O)c2cc1OC
Activity [1]: inactive
IC50 [2]: 0.16 µM
inhibition ([3]; filed as antagonist): 105%

COc1cc2c(C(=O)N3CCC(C(F)(F)F)CC3)cn(-c3cccc(N(C)C)c3)c(=O)c2cc1OC
Activity [1]: inactive
IC50 [2]: 1.56 µM
inhibition ([3]; filed as antagonist): 87%

COc1cc2c(C(=O)N3CCCC3)cn(-c3cccc(N(C)C)c3)c(=O)c2cc1OC
Activity [1]: inactive
IC50 [2]: > 10 µM

COc1cc2c(C(=O)N3CCCc4ccccc43)cn(-c3cccc(N(C)C)c3)c(=O)c2cc1OC
Activity [1]: inactive
IC50 [2]: 4.32 µM
inhibition ([3]; filed as antagonist): 86%

COc1cc2c(C(=O)NC3CCCC3)cn(-c3cccc(N(C)C)c3)c(=O)c2cc1OC
Activity [1]: inactive
IC50 [2]: > 10 µM

COc1cc2c(C(=O)N3CCCCC3)cn(-c3cccc(OC(C)C)c3)c(=O)c2cc1OC
Activity [1]: inactive
IC50 [2]: 0.63 µM
inhibition ([3]; filed as antagonist): 100%

C#CC1CCN(C(=O)c2cn(-c3cccc(N(C)C)c3)c(=O)c3cc(OC)c(OC)cc23)CC1
inhibition [4]: 101%
Activity [1]: inactive
IC50 [2]: 0.046 µM
inhibition ([3]; filed as antagonist): 105%

COc1cc2c(C(=O)NCc3ccccc3)cn(-c3cccc(N(C)C)c3)c(=O)c2cc1OC
Activity [1]: inactive
IC50 [2]: > 10 µM

COc1cc2c(=O)n(-c3cccc(N(C)C)c3)cc(C(=O)N3CCC(F)CC3)c2cc1OCc1ccccn1
Activity [1]: inactive
IC50 [2]: > 10 µM

CCCCCCCCCCCCCCCCOC[C@@H](O)COP(=O)(O)O
EC50 [2]: 0.015 µM
EC50 [5]: 0.095 µM

COc1cc2c(=O)n(-c3cccc(N(C)C)c3)cc(C(=O)N3CCC(F)CC3)c2cc1O
Activity [1]: inactive
IC50 [2]: 1.37 µM
inhibition ([3]; filed as antagonist): 93%

COc1cc2c(C(=O)N3CCCCC3)cn(-c3cccnc3)c(=O)c2cc1OC
Activity [1]: inactive
IC50 [2]: > 10 µM

COc1cc2c(=O)n(-c3cccc(N(C)C)c3)cc(C(=O)N3CCC(F)CC3)c2cc1OC1CCCCC1
Activity [1]: inactive
IC50 [2]: 0.51 µM
inhibition ([3]; filed as antagonist): 96%

COc1cc2c(=O)n(-c3cccc(N(C)C)c3)cc(C(=O)N3CCC(F)CC3)c2cc1OCc1cccc2ccccc12
Activity [1]: inactive
IC50 [2]: > 10 µM
